From ChEMBL document CHEMBL4364292, “Discovery of a Potent and Selective CCR4 Antagonist That Inhibits Treg Trafficking into the Tumor Microenvironment” (J Med Chem, 2019)

Key:
[1] = molecular target: T1, C-C chemokine receptor type 4 (Homo sapiens, UniProt P51679); assay: Antagonist activity at human CCR4 expressed in rat chem-5 cells assessed as inhibition of CCL22-induced calcium flux measured at 2.5 secs time interval for 45 secs by fluorescence assay; type: functional, cell-based
T1 sequence (P51679 whole entry): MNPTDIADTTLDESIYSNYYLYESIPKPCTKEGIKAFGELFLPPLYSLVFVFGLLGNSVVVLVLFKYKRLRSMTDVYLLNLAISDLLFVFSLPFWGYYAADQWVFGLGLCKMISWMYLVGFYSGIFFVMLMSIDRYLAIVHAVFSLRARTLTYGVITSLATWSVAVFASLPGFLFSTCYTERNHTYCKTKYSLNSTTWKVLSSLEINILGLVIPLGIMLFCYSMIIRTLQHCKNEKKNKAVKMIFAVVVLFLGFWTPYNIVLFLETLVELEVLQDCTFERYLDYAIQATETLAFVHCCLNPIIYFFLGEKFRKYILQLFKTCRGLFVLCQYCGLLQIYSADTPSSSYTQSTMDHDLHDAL
Summary of the method: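 Calcium flux functional readout of CCR4 antagonism, run without serum; IC50 reported.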

[2] = AUC(0 to infinity) in rat at 2 mg/kg, po; type: ADME, organism-based; design: dose 2 mg/kg, route oral, time infinity; settings: in vivo
[3] = Stability in human hepatocytes assessed as compound remaining incubated for 60 mins under shaking condition by LC-MS/MS analysis; type: ADME, cell-based, Hepatocyte; settings: read-out: Stability
Summary of the method: (§1)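 Human and rat hepatocytes exposed to compound; percent parent remaining reported.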

Cytochrome P450 2C19 = Cytochrome P450 2C19 (Homo sapiens, UniProt P33261); assay: Inhibition of CYP2C19 (unknown origin); type: ADME
Summary of the method: (§2)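 CYP inhibition tested against 1A2, 2C9, 2C19, 2D6 and 3A4; IC50 in μM.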

[4] = Terminal half-life in rat at 0.5 mg/kg, iv or 2 mg/kg, po; type: ADME, organism-based; settings: in vivo, read-out: beta t1/2 (converted)
[5] = Oral bioavailability in rat at 2 mg/kg, po; type: ADME, organism-based; settings: in vivo
Cytochrome P450 1A2 = molecular target: T2, Cytochrome P450 1A2 (Homo sapiens, UniProt P05177); assay: Inhibition of CYP1A2 (unknown origin); type: ADME; summary of the method: as §2
T2 sequence (P05177 whole entry): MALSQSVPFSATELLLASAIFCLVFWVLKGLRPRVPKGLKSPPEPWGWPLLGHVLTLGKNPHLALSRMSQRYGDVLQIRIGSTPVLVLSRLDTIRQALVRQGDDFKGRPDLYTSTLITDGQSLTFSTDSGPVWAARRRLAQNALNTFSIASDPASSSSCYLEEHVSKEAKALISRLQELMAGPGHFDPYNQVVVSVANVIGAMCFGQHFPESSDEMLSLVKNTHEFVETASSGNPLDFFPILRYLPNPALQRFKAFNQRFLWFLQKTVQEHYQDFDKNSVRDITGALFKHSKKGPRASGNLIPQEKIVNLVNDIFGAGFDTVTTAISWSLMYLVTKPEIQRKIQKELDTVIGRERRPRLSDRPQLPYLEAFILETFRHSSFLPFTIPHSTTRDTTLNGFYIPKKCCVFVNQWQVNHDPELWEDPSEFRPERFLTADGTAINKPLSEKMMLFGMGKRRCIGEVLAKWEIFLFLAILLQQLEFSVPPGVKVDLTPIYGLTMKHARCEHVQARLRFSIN

Cytochrome P450 2C9 = Cytochrome P450 2C9 (Homo sapiens, UniProt P11712); assay: Inhibition of CYP2C9 (unknown origin); type: ADME; summary of the method: as §2
Cytochrome P450 2D6 = Cytochrome P450 2D6 (Homo sapiens, UniProt P10635); assay: Inhibition of CYP2D6 (unknown origin); type: ADME; summary of the method: as §2
[6] = Stability in rat hepatocytes assessed as compound remaining incubated for 60 mins under shaking condition by LC-MS/MS analysis; type: ADME, cell-based, Hepatocyte; settings: read-out: Stability; summary of the method: as §1
Cytochrome P450 3A4 = Cytochrome P450 3A4 (Homo sapiens, UniProt P08684); assay: Inhibition of CYP3A4 (unknown origin); type: ADME; summary of the method: as §2
[7] = Volume of distribution at steady state in rat at 0.5 mg/kg, iv or 2 mg/kg, po; type: ADME, organism-based; settings: in vivo, read-out: Vdss
[8] = Hepatic clearance in rat at 0.5 mg/kg, iv or 2 mg/kg, po; type: ADME, organism-based; settings: in vivo
[9] = Half-life in mouse; type: ADME, organism-based; settings: in vivo
Mus musculus [10] = assay: Inhibition of anti-CD3/CD28-stimulated B6-Foxp3 GFP positive mouse T-reg cell migration into tumor of mouse Pan02 cells implanted in po dosed C57BL/6 mouse assessed as decrease in number of GFP positive T-reg cells in tumor treated 24 hrs prior to T-reg cell addition followed by daily compound dosing for subsequent 4 days and measured on day 6 by flow cytometry; type: functional, organism-based
Summary of the method: (§3)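 Pan02 pancreatic tumor-bearing mice dosed QD for 6 days at 10 or 30 mg/kg. GFP+ induced Treg, made from naive CD4+ T cells of Foxp3-GFP transgenic mice, injected 24 h after first dose. GFP+ Treg counted in tumor and spleen versus vehicle group; plasma level taken 24 h after last dose; one-way ANOVA.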

[11] = Volume of distribution at steady state in mouse; type: ADME, organism-based; settings: in vivo, read-out: Vdss
[12] = Hepatic clearance in cynomolgus monkey at 0.5 mg/kg, iv or 2 mg/kg, po; type: ADME, organism-based, Macaca fascicularis; settings: in vivo
Summary of the method: (§4)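 Cross-species PK (dog, cynomolgus monkey): 0.5 mg/kg IV or 2 mg/kg PO; three animals per group.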

[13] = Oral bioavailability in cynomolgus monkey at 2 mg/kg, po; type: ADME, organism-based, Macaca fascicularis; settings: in vivo; summary of the method: as §4
[14] = Terminal half-life in cynomolgus monkey at 0.5 mg/kg, iv; type: ADME, organism-based, Macaca fascicularis; settings: in vivo, read-out: beta t1/2 (converted); summary of the method: as §4
[15] = Terminal half-life in dog at 0.5 mg/kg, iv; type: ADME, organism-based, Canis lupus familiaris; settings: in vivo, read-out: beta t1/2 (converted); summary of the method: as §4
[16] = Hepatic clearance in dog at 0.5 mg/kg, iv or 2 mg/kg, po; type: ADME, organism-based, Canis lupus familiaris; settings: in vivo; summary of the method: as §4
Mus musculus [17] = assay: Inhibition of anti-CD3/CD28-stimulated B6-Foxp3 GFP positive mouse T-reg cell migration into tumor of mouse Pan02 cells implanted in C57BL/6 mouse assessed as decrease in number of GFP positive T-reg cells in tumor at 30 mg/kg, po qd treated 24 hrs prior to T-reg cell addition followed by compound dosing for subsequent 4 days and measured on day 6 by flow cytometry relative to control; type: functional; settings: C57BL/6, Pan02, po; summary of the method: as §3
[18] = Clearance in mouse; type: ADME, organism-based; settings: in vivo
[19] = Oral bioavailability in dog at 2 mg/kg, po; type: ADME, organism-based, Canis lupus familiaris; settings: in vivo; summary of the method: as §4
[20] = Terminal half-life in rat at 0.5 mg/kg, iv; type: ADME, organism-based; settings: in vivo, read-out: beta t1/2 (converted)
[21] = Bioavailability in mouse; type: ADME, organism-based; settings: in vivo
[22] = Bioavailability in rat; type: ADME, organism-based; settings: in vivo
[23] = Hepatic clearance in rat at 0.5 mg/kg, iv; type: ADME, organism-based; settings: in vivo
[24] = AUCinfinity in rat at 0.5 mg/kg, iv; type: ADME, organism-based; design: dose 0.5 mg/kg, route intravenous, time infinity; settings: in vivo

Sequence of Cytochrome P450 3A4 (P08684 whole entry): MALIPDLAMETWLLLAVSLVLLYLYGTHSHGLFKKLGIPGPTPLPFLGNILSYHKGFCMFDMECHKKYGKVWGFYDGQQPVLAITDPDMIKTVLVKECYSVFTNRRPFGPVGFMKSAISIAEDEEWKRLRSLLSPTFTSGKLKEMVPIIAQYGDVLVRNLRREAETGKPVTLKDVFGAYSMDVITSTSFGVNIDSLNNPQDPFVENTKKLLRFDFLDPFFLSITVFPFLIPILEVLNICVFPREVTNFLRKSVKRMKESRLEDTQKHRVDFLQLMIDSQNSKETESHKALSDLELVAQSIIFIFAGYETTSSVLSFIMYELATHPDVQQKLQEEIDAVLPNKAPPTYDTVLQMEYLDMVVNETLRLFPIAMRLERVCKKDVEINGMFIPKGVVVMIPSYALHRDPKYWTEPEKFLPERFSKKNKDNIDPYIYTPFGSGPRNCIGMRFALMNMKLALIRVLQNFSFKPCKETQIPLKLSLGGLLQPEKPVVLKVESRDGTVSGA
Sequence of Cytochrome P450 2C19 (P33261 whole entry): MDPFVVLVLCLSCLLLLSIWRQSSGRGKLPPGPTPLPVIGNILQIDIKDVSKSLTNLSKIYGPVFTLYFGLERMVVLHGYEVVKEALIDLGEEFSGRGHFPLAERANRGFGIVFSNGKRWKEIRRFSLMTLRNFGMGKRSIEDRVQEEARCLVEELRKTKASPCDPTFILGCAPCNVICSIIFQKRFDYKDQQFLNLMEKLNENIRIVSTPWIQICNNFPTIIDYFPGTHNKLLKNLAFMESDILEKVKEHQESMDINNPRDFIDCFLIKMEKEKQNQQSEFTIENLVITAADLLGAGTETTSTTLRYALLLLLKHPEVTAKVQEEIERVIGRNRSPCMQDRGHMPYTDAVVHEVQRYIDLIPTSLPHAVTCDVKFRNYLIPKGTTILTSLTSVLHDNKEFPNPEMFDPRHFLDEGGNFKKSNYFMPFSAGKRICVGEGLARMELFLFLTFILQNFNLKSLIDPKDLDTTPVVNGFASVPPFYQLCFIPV
Sequence of Cytochrome P450 2C9 (P11712 whole entry): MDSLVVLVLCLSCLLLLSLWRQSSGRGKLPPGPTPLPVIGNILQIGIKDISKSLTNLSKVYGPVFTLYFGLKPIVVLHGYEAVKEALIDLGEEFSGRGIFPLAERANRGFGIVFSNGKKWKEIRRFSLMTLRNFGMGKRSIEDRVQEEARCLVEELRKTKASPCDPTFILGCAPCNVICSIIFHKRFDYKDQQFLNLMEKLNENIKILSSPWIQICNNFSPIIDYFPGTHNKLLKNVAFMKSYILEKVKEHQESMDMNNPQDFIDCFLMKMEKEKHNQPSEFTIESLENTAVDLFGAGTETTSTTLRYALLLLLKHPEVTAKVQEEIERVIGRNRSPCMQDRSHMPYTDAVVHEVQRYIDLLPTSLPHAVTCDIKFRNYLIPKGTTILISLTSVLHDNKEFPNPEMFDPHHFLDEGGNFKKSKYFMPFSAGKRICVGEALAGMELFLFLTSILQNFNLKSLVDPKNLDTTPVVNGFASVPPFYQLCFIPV
Sequence of Cytochrome P450 2D6 (P10635 whole entry): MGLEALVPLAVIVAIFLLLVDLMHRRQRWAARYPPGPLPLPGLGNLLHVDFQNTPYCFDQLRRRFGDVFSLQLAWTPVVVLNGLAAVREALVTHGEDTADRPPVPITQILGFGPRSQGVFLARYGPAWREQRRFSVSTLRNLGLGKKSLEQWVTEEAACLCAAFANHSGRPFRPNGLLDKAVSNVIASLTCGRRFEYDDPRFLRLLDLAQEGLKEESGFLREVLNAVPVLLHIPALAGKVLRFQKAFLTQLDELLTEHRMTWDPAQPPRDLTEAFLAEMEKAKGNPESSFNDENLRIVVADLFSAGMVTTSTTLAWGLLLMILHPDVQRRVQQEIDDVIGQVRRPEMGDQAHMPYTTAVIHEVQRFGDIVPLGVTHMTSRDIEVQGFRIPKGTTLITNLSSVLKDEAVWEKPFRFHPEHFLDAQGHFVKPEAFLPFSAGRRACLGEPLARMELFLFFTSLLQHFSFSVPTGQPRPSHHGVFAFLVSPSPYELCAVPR

C[C@@H]1CC(c2cnc3c(C#N)nn([C@H](C)c4ccc(Cl)cc4Cl)c3n2)=CC[C@@H]1N1CCC[C@H]1C(F)(F)F
IC50 [1]: > 5000 nM

Cc1nn([C@H](C)c2ccc(Cl)cc2Cl)c2nc(N3CC[C@H](N4CCCC4)[C@H](C)C3)cnc12
IC50 [1]: 69 nM

CC(c1ccc(Cl)cc1Cl)n1ncc2ncc(N3CCC(N4CCCCC4)CC3)nc21 (configuration not stated)
IC50 [1]: 2580 nM

C[C@@H]1CN(c2cnc3c(C#N)nn([C@H](C)c4ccc(Cl)cc4Cl)c3n2)CC[C@@H]1N1CCC[C@H]1CO
AUC(0-inf) [2]: 23.2 ng·h/mL | remaining at 1 h [3]: 74% | IC50 (Cytochrome P450 2C19): > 10000 nM | half-life [4]: 2.1 h | bioavailability [5]: 7% | IC50 [1]: 27 nM | IC50 (Cytochrome P450 1A2): > 10000 nM | IC50 (Cytochrome P450 2C9): > 10000 nM | IC50 (Cytochrome P450 2D6): > 10000 nM | remaining at 1 h [6]: 19% | IC50 (Cytochrome P450 3A4): > 10000 nM | Vd [7]: 13.4 L/kg | CLH [8]: 114.6 mL/min/kg

C[C@@H]1CC(c2cnc3c(C#N)nn([C@H](C)c4ccc(Cl)cc4Cl)c3n2)=CC[C@@H]1N1CCC[C@H]1CO
half-life [9]: 7.6 h | AUC(0-inf) [2]: 125 ng·h/mL | remaining at 1 h [3]: 81% | inhibition (Mus musculus [10]): Dose-dependent effect | Vd [11]: 5.7 L/kg | IC50 (Cytochrome P450 2C19): > 10000 nM | CLH [12]: 11.3 mL/min/kg | half-life [4]: 4.1 h | bioavailability [13]: 30% | half-life [14]: 9.9 h | half-life [15]: 16.4 h | CLH [16]: 10.7 mL/min/kg | inhibition in vivo at 30 mg/kg (Mus musculus [17]): 100% | bioavailability [5]: 28% | clearance [18]: 12 mL/min/kg | bioavailability [19]: 75% | IC50 [1]: 40 nM | IC50 (Cytochrome P450 1A2): > 10000 nM | IC50 (Cytochrome P450 2C9): > 10000 nM | IC50 (Cytochrome P450 2D6): > 10000 nM | half-life [20]: 2.2 h | remaining at 1 h [6]: 32% | bioavailability [21]: 26% | IC50 (Cytochrome P450 3A4): > 10000 nM | Vd [7]: 9.8 L/kg | CLH [8]: 74.7 mL/min/kg

CC(c1ccc(Cl)cc1Cl)n1ncc2ncc(C3=CCN(C(=O)[C@H]4CCCCN4)CC3)nc21 (some centres not stated)
bioavailability [22]: 25% | IC50 [1]: 275 nM

C[C@@H]1CC(c2cnc3c(C#N)nn([C@H](C)c4ccc(Cl)cc4Cl)c3n2)=CC[C@@H]1N1CCC[C@H]1C(N)=O
remaining at 1 h [3]: 97% | IC50 [1]: 54 nM | remaining at 1 h [6]: 71%

Cc1nn([C@H](C)c2ccc(Cl)cc2Cl)c2nc(C3=CC[C@H](N4CCC[C@H]4CO)[C@H](C)C3)cnc12
remaining at 1 h [3]: 99% | IC50 [1]: 36 nM | remaining at 1 h [6]: 35%

Cc1nn(C(C)c2ccc(Cl)cc2Cl)c2nc(N3CCC(N4CCCCC4)C(C)C3)cnc12 (configuration not stated)
CLH [23]: 38.3 mL/min/kg | AUC(0-inf) [24]: 217 ng·h/mL | IC50 [1]: 126 nM

C[C@@H]1CC(c2cnc3c(C#N)nn([C@H](C)c4ccc(Cl)cc4Cl)c3n2)=CC[C@@H]1N1CCC[C@H]1C(C)(C)O
IC50 [1]: 384 nM

Cc1nn([C@H](C)c2ccc(Cl)cc2Cl)c2nc(N3CC[C@H](N4CCC[C@H]4C(=O)O)[C@H](C)C3)cnc12
IC50 [1]: 670 nM

Cc1nn([C@H](C)c2ccc(Cl)cc2Cl)c2nc(N3CC[C@H](N4CCC[C@H]4CCS(N)(=O)=O)[C@H](C)C3)cnc12
IC50 [1]: 32 nM

Cc1nn([C@H](C)c2ccc(Cl)cc2Cl)c2nc(N3CC[C@H](N4CCC[C@H]4CCC#N)[C@H](C)C3)cnc12
IC50 [1]: 41 nM
